Assay results taken from publication PMC3631442 (ACS chemical biology, 2013).
Values belong to the molecule of their own block, whether it stands above or below them. No end group written: not given here. *: point of attachment. Biotin = O=C1N[C@H]2[C@H](CS[C@H]2CCCCC(=O)*)N1; PEG4 = NCCOCCOCCOCCOCCC(=O)O

How the values were obtained:
[1] = target: T1, Bfl-1 (Homo sapiens, UniProt Q16548); experiment: Fluorescence polarization competition with fluoresceinated Bim BH3; assay type: binding
T1 sequence (Q16548 1-151 limits assumed): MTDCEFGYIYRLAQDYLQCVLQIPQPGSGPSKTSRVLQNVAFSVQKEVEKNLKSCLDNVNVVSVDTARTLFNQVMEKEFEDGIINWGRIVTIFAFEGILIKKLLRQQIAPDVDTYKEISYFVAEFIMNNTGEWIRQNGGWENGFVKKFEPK

[2] = target: Bcl-xL (Homo sapiens, UniProt Q07817); experiment: as above; assay type: binding
[3] = target: Bcl-2 (Homo sapiens, UniProt P10415); experiment: as above; assay type: binding
[4] = target: 18-residue fluoresceinated Bim BH3 peptide (human); experiment: fluorescence polarisation
[5] = target: Bcl-w (UniProt Q92843); experiment: fluorescence polarisation
[6] = target: T2, Bfl-1; experiment: fluorescence polarisation
T2 sequence (Q16548 whole entry, species assumed, looked up): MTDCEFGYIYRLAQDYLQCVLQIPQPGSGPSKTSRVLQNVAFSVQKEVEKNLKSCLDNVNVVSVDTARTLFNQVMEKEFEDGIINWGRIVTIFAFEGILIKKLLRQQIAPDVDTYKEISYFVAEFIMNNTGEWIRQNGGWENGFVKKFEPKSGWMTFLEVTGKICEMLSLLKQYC

[7] = target: Bid BH3 BH3 (Homo sapiens) (UniProt P55957); conditions: cited from earlier work
[8] = target: Puma BH3 BH3 (Homo sapiens) (UniProt Q9BXH1); conditions: cited from earlier work
[9] = target: Mcl-1 (Homo sapiens, UniProt Q07820); experiment: Fluorescence polarization competition with fluoresceinated Bim BH3; assay type: binding
[10] = target: T3, Bcl-w (Homo sapiens, UniProt Q92843); experiment: as above; assay type: binding
T3 sequence (Q92843 1-193): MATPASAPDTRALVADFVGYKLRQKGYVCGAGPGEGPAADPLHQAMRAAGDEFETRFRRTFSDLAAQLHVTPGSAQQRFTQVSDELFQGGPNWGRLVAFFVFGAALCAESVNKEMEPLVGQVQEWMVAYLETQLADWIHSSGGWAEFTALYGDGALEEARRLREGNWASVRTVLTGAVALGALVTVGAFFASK

[11] = target: T1, Bfl-1; experiment: Bio-layer interferometry; assay type: binding
How it was run: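 Biotinylated 23-residue test peptide (free N-terminus, amidated C-terminus), at 0.1 mg/ml, loaded on streptavidin biosensors to ~0.42 response units. Protein at 2–3 concentrations (30–250 nM) associated for 10 min, then dissociated for 60 min in 20 mM phosphate, 50 mM NaCl, 0.1% BSA, pH 7.5. Off-rate upper bound taken from signal fluctuation over 1000 s. Association phase fit for kon and Rmax.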

[12] = target: T4, Mcl-1 (UniProt Q07820 1-350); experiment: fluorescence polarisation
[13] = target: T5, Bcl-xL (UniProt Q07817-1 1-233); experiment: fluorescence polarisation
[14] = target: T6, Bcl-w (UniProt Q92843 1-193); experiment: fluorescence polarisation
[15] = target: T7, Bcl-2 (UniProt P10415 1-239); experiment: fluorescence polarisation
[16] = target: T2, Bfl-1; experiment: fluorescence polarisation; remark: listed apart in the source
[17] = target: T4, Mcl-1; experiment: BLI
[18] = target: T5, Bcl-xL; experiment: BLI
[19] = target: T6, Bcl-w; experiment: fluorescence polarisation; remark: listed apart in the source
[20] = target: T7, Bcl-2; experiment: fluorescence polarisation; remark: listed apart in the source

T5 sequence (Q07817 whole entry): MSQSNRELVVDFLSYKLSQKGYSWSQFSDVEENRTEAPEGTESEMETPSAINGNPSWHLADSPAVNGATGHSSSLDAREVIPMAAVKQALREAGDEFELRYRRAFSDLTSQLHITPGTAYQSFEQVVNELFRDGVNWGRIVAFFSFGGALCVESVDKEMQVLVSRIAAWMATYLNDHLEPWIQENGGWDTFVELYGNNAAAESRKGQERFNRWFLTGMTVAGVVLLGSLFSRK
Chain of Mcl-1 (Homo sapiens, UniProt Q07820) (Q07820 whole entry): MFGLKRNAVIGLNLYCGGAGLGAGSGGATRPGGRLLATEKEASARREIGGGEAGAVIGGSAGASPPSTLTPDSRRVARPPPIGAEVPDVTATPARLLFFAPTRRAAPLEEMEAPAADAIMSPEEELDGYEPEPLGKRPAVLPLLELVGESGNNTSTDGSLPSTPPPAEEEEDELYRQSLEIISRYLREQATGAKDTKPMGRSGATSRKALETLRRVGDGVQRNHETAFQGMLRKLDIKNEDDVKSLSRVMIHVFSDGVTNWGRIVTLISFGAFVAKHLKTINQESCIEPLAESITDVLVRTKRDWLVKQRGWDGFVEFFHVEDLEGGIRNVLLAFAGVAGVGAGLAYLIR
T7 sequence (P10415 whole entry): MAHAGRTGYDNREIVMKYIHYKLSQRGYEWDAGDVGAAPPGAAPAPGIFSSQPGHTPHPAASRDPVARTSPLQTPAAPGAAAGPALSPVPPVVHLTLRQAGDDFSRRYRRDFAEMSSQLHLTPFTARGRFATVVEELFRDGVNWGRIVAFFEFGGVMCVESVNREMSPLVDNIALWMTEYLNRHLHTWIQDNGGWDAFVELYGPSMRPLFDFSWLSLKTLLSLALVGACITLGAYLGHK
T4 sequence (Q07820 whole entry): as the sequence (Q07820 whole entry) above
Chain of Bcl-xL (Homo sapiens, UniProt Q07817) (Q07817 whole entry): as the sequence (Q07817 whole entry) above
Chain of Puma BH3 BH3 (Homo sapiens) (Q9BXH1 130-155): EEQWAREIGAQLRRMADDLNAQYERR
Chain of Bcl-2 (Homo sapiens, UniProt P10415) (P10415 whole entry): as the sequence (P10415 whole entry) above
Chain of Bid BH3 BH3 (Homo sapiens) (P55957 79-104): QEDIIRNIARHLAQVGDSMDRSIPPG

Molecule: Bfl-1 (domain or fragment)
Kd [4]: 4 nM

Molecule: Bim_D3fK with E3gV (peptide)
fold weakening of binding against Bim D3fK [5]: 2.5 fold
fold increase in binding against Bim D3fK [6]: 2 fold

Molecule: Bfl-1 (from UniProt Q16548)
Kd [7]: 50 nM
Kd [8]: 50 nM

Molecule: Ac-RPEIWIAQGLRRIGDTWNAYYAR-NH2 [FW1 (unlabeled, 23 residues)]
Ki [12]: 0.2 nM
Ki [13]: 20 nM
Ki [14]: 298 nM
Ki [15]: 31 nM

Molecule: Ac-RPEIWLAQYLRRLGDQINAYYAR-NH2 [FD1]
Ki [16]: 0.7 nM
Ki [12]: 0.1 nM
Ki [13]: 5 nM
Ki [14]: 12 nM
Ki [15]: 7 nM

Molecule: H-RPEIWMAQVLRRFGDLLNAYYAR-OH [FD2]
Ki [16]: 3.8 nM
Ki [13]: 18 nM
Ki [14]: 104 nM
Ki [15]: 223 nM

B1: Biotinylated FA1 (peptide)
peptide: {Biotin-PEG4}-RPEIWIAQELRRAGDVLNAYYAR-NH2
SMILES: CC[C@H](C)[C@H](NC(=O)[C@H](Cc1c[nH]c2ccccc12)NC(=O)[C@@H](NC(=O)[C@H](CCC(=O)O)NC(=O)[C@@H]1CCCN1C(=O)[C@H](CCCNC(=N)N)NC(=O)CCOCCOCCOCCOCCNC(=O)CCCC[C@@H]1SC[C@@H]2NC(=O)N[C@@H]21)[C@@H](C)CC)C(=O)N[C@@H](C)C(=O)N[C@@H](CCC(N)=O)C(=O)N[C@@H](CCC(=O)O)C(=O)N[C@@H](CC(C)C)C(=O)N[C@@H](CCCNC(=N)N)C(=O)N[C@@H](CCCNC(=N)N)C(=O)N[C@@H](C)C(=O)NCC(=O)N[C@@H](CC(=O)O)C(=O)N[C@H](C(=O)N[C@@H](CC(C)C)C(=O)N[C@@H](CC(N)=O)C(=O)N[C@@H](C)C(=O)N[C@@H](Cc1ccc(O)cc1)C(=O)N[C@@H](Cc1ccc(O)cc1)C(=O)N[C@@H](C)C(=O)N[C@@H](CCCNC(=N)N)C(N)=O)C(C)C
Kd [17]: ~6 nM
Kd [18]: ~33 nM

Molecule: Ac-RPEIWIAQELRRAGDVLNAYYAR-NH2 [FA1 (unlabeled, 23 residues)]
Ki [13]: 8 nM
Ki [15]: 313 nM

Molecule: Ac-IWIAQELRRIGDEFNAYY-NH2 (also: fluoresceinated, site not given here) [18-residue fluoresceinated Bim BH3 peptide]
Kd [19]: 15 nM
Kd [20]: 5 nM

Now from value to molecule:

fold lower Ki for Bfl-1 compared to Bcl-w ([1]; from competition FP Ki values): ~ 37 fold
Ki [2]: 20 to 30 nM
Ki [3]: 20 to 30 nM
Molecule: Ac-RPEIWIAQGLRRIGDTWNAYYAR-NH2 [FW1]

Ki [1]: 0.7 ± 0.2 nM
Molecule: Ac-RPEIWLAQYLRRLGDQINAYYAR-NH2 [FD1]

Ki [1]: 3.8 ± 0.7 nM
specificity for Bfl-1 over Bcl-xL, Bcl-2 and Bcl-w ([1]; from competition FP Ki values): 4-60 fold
Ki [9]: 1 ± 0.1 nM
Molecule: RPEIWMAQVLRRFGDLLNAYYAR [FD2]

Ki [9]: 1 ± 0.1 nM
Ki [10]: 2 ± 1 nM
Kd [11]: ≤ 0.3 nM
koff ([11]; pH 7.5, read-out: upper limit on koff, dissociation of Bfl-1 from surface-bound peptide): ≤ 1.5e-05 s⁻¹
Molecule: Ac-RPEIWIAQELRRAGDVLNAYYAR-NH2 [FA1]
